Experimental data: publication PMC8159431 (Chemical Science, 2020)
Where two headings read alike, the source gives them in different places.

What was measured:
Format in all cases: binding
Aβ40 aggregates = Aβ40 aggregates (Homo sapiens, UniProt P05067)
Method in brief: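 Aβ40 aggregates were taken at 90 min, 200 min and 24 h from a compound-free aggregation run and ultracentrifuged. They were titrated with a range of probe concentrations, and fluorescence intensity was read. Kd was obtained by curve fitting (n = 3). Binding ratio is Kd relative to the Kd of the 50% sucrose tau fraction.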

[1] = target: tau (0N4R) aggregates, sucrose gradient fractions (Homo sapiens, UniProt P10636)
Method in brief: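 Tau aggregates were separated by sucrose gradient ultracentrifugation into 10–50% fractions, and the 20% fraction was characterised by TEM. Each fraction was titrated with the test compound and fluorescence intensity was read. Kd was obtained by curve fitting (n = 3–6). Ratios compare Kd with the 50% sucrose tau Kd, and tau Kd with the Kd for Aβ40 aggregates at 200 min.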

[2] = target: tau aggregates (Tau-441 human) (Homo sapiens, UniProt P10636); test: Fluorimeter assay with aliquots of the tau aggregation; details: tau aggregates at different time points
Chain of tau aggregates (Tau-441 human) (P10636 1-441 isoform P10636-8): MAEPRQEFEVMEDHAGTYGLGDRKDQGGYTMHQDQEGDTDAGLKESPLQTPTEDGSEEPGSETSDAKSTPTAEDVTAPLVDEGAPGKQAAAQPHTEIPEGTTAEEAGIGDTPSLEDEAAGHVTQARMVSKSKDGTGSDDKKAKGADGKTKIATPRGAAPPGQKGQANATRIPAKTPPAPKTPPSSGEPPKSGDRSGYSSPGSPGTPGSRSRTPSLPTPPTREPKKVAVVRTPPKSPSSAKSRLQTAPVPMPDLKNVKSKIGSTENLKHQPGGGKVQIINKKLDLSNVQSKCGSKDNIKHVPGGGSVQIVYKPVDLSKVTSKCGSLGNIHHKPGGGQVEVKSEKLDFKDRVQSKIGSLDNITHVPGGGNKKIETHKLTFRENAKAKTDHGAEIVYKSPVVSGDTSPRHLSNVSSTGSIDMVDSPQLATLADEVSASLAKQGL

Chain of tau (0N4R) aggregates, sucrose gradient fractions (P10636 1-383 isoform P10636-6): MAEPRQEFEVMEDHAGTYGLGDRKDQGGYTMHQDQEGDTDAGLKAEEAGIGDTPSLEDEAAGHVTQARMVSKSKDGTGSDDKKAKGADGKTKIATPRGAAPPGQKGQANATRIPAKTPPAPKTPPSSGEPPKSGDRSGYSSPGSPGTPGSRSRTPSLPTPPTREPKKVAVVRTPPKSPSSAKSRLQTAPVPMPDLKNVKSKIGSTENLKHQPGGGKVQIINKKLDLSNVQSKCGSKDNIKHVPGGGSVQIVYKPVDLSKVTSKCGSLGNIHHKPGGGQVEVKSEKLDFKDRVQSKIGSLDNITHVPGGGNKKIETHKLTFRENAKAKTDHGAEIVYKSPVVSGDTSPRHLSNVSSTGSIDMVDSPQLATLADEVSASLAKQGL
Chain of Aβ40 aggregates (P05067 672-711 limits assumed): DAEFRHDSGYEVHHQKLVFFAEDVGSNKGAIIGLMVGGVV

- binding ratio (Kd compared with the 50% sucrose tau Kd) (Aβ40 aggregates; 200 minute Aβ): 5
- binding ratio (Kd compared with the 50% sucrose tau Kd) (Aβ40 aggregates; 24 hour Aβ): 3
- Kd (Aβ40 aggregates; Aβ40 aggregates at 90 min): no binding affinity
- Kd (Aβ40 aggregates; Kd, Aβ40 aggregates at 200 min): 930 ± 300 nM
- Kd (Aβ40 aggregates; Kd, Aβ40 aggregates at 24 h): 650 ± 190 nM
- binding ratio (Kd compared with the 50% sucrose tau Kd) ([1]; 10% sucrose tau): 148
- binding ratio (Kd compared with the 50% sucrose tau Kd) ([1]; 20% sucrose tau): 14
- binding ratio (Kd compared with the 50% sucrose tau Kd) ([1]; 30% sucrose tau): 26
- binding ratio (Kd compared with the 50% sucrose tau Kd) ([1]; 40% sucrose tau): 6
- binding ratio (Kd compared with the 50% sucrose tau Kd) ([1]; 50% sucrose tau): 1
- Kd ([1]; 10% sucrose tau fraction): 29600 ± 2100 nM
- Kd ([1]; 20% sucrose tau fraction): 2750 ± 570 nM
- Kd ([1]; 40% sucrose tau fraction): 1290 ± 200 nM
- Kd ([1]; 50% sucrose tau fraction): 200 ± 10 nM
- emission spectrum shift over the tau aggregation [2]: No emission spectrum shifts
Compound: O=C(O)Cc1cc(-c2ccc(C(=O)O)s2)sc1-c1ccc(-c2sc(-c3ccc(C(=O)O)s3)cc2CC(=O)O)s1 [pFTAA, 3''',4'-bis(carboxymethyl)-[2,2':5',2'':5'',2''':5''',2''''-quinquethiophene]-5,5''''-dicarboxylic acid]
